Experimental findings from the array DNA melting data of Ke et al. (doi:10.1101/2024.01.08.574731) are described below.

Series [1] is described as follows: folding enthalpy; higher = less favourable; fluorescence melt of hairpins on a sequencing array, two-state fit. The following applies: sodium 0.088 M. A digest of the protocol:
(§1)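 Bootstrapped two-state fits yielded melting temperature and folding enthalpy for library hairpins. Cy3 fluorescence, with annealed Cy3 and quencher oligos, was imaged on a sequenced MiSeq flow cell in 50 mM Na-HEPES pH 8.0, 25 mM NaCl in 2.5 °C steps up to 60 °C, and normalised to pre-quench Cy3 and to control constructs. Four replicates were combined by inverse variance, and fitted temperatures were raised by 9.35 °C to match UV melts.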

A short description of series [2]: melting temperature; fluorescence melt of hairpins on a sequencing array, two-state fit, raised by 9.35 °C to match UV melts. The following applies: sodium 0.088 M. A digest of the protocol:
as §1

As to GCTTCACGAAAGTGGAGC (((.(((....))).))), the folding enthalpy in series [1] is -43.7 kcal/mol. Moreover, the Tm in series [2] was determined as 58.3 °C.

As to GCTTCAGGAAACTGAGGC ((.((((....)))).)), in series [1], the folding enthalpy was -37.3 kcal/mol. Further, the Tm in series [2] was 47.7 °C.

In the case of GCTTCAGGAAACTGGAGC (((.(((....))).))), the folding enthalpy in series [1] is -38.5 kcal/mol. Moreover, the Tm in series [2] is 49.9 °C.

In the case of GCTTCCGAAAGGAGCAGC ((((((....)))..))), the folding enthalpy in series [1] is -15.2 kcal/mol. Besides, the Tm in series [2] came to 41.7 °C.

As to GCTTCCGCGAAAGCGAGC (((..(((....)))))), in series [1], the folding enthalpy was -11 kcal/mol. For the same sequence, in series [2], the Tm stood at 35.5 °C.

With GCTTCCGGAAACGGGAGC (((.(((....))).))), in series [1], the folding enthalpy was -40.1 kcal/mol. Besides, the Tm in series [2] was 59.5 °C.

With GCTTCGAAAGAAGC (((((....))))), the folding enthalpy in series [1] was -26.6 kcal/mol. Also, the Tm in series [2] came out at 66.8 °C.

Take GCTTCGCGAAAGCAACGC ((.(.((....)).).)): the folding enthalpy in series [1] was -10 kcal/mol. In series [2], the Tm stood at 29.2 °C.

In the case of GCTTCGCGAAAGCGCCGC ((..(((....)))..)), in series [1], the folding enthalpy is -12.2 kcal/mol. Moreover, in series [2], the Tm was determined as 44.7 °C.

As for GCTTCGCGAAAGCGCGGC ((..(((....)))..)), the folding enthalpy in series [1] was -18.8 kcal/mol. Also, in series [2], the Tm came out at 39.6 °C.

Consider GCTTCGCGAAAGCGGCGC ((..(((....)))..)), for which the folding enthalpy in series [1] was -15.6 kcal/mol. The Tm in series [2] is 51.9 °C.

In the case of GCTTCGCGAAAGCTCAGC (((..((....))..))), in series [1], the folding enthalpy is -13.4 kcal/mol. For the same sequence, in series [2], the Tm amounted to 44.5 °C.

GCTTCGGAAACGAAGC ((((((....)))))): the folding enthalpy in series [1] was -36.3 kcal/mol. The Tm in series [2] came to 67.8 °C.

With GCTTCGGGAAACTGAGGC ((.((.(....).)).)), in series [1], the folding enthalpy was -28.8 kcal/mol. Further, the Tm in series [2] is 36.5 °C.

Regarding GCTTCTACGAAAGTAAGC (((..(((....)))))), the folding enthalpy in series [1] was -14 kcal/mol. For the same sequence, the Tm in series [2] stood at 33.1 °C.

Regarding GCTTCTCGAAAGAGAGC (((.(((....)))))), in series [1], the folding enthalpy was -22 kcal/mol. Further, the Tm in series [2] was determined as 49.4 °C.

Regarding GCTTCTGGAAACAGGAGC (((.(((....))).))), the folding enthalpy in series [1] is -37.5 kcal/mol. Also, in series [2], the Tm is 50.5 °C.

For the sequence GCTTGACCGAAAGGTAGC (((..(((....)))))), the folding enthalpy in series [1] was -21.4 kcal/mol. In addition, the Tm in series [2] was determined as 38.7 °C.

For GCTTGACGAAAGTCTAGC (((.(((....))).))), the folding enthalpy in series [1] was -35.2 kcal/mol. Besides, the Tm in series [2] was 55.2 °C.

As to GCTTGAGGAAACTTGAGC (((..((....))..))), the folding enthalpy in series [1] was -16.7 kcal/mol. Further, in series [2], the Tm came to 33.8 °C.

As for GCTTGCGAAAGCAATAGC ((((((....)))..))), the folding enthalpy in series [1] was -15.3 kcal/mol. Moreover, the Tm in series [2] was 47.1 °C.

For GCTTGGCGAAAGCAGAGC (((..((....))..))), the folding enthalpy in series [1] was -18.2 kcal/mol. Besides, the Tm in series [2] came out at 54 °C.

With GCTTGGCGAAAGCCAGGC ((.((((....)))).)), the folding enthalpy in series [1] is -23.5 kcal/mol. In addition, the Tm in series [2] turned out to be 66.4 °C.

As for GCTTGGCGAAAGCCCAGC (((.(((....))).))), the folding enthalpy in series [1] is -36.6 kcal/mol. Also, in series [2], the Tm was 51.2 °C.

In the case of GCTTGGCGAAAGCCGGGC ((..(((....)))..)), the folding enthalpy in series [1] was -20.6 kcal/mol. For the same sequence, the Tm in series [2] was 59.2 °C.

On to GCTTGGCGAAAGCCTAGC (((.(((....))).))), for which, in series [1], the folding enthalpy is -41.9 kcal/mol. Besides, in series [2], the Tm came out at 57.6 °C.

As to GCTTGGCGAAAGCGAAGC ((((.((....)).)))), the folding enthalpy in series [1] is -18.6 kcal/mol. The Tm in series [2] turned out to be 60.4 °C.

For GCTTGGCGAAAGCGACGC ((.(.((....)).).)), the folding enthalpy in series [1] is -13.2 kcal/mol. Moreover, the Tm in series [2] was 45.5 °C.

Take GCTTGGCGAAAGCGAGGC ((.(.((....)).).)): in series [1], the folding enthalpy is -15.3 kcal/mol. The Tm in series [2] was 43.3 °C.

Take GCTTGGCGAAAGCGATGC ((.(.((....)).).)): the folding enthalpy in series [1] was -14.3 kcal/mol. In series [2], the Tm turned out to be 45 °C.

GCTTGGCGAAAGCGGAGC (((..((....))..))): the folding enthalpy in series [1] is -16.8 kcal/mol. Further, in series [2], the Tm was 48.6 °C.

Take GCTTGGCGAAAGCTAGGC ((.(.((....)).).)): the folding enthalpy in series [1] was -17 kcal/mol. Further, the Tm in series [2] was found to be 44.6 °C.

As for GCTTGGCGAAAGCTCAGC (((..((....))..))), the folding enthalpy in series [1] is -15.2 kcal/mol. Also, the Tm in series [2] is 41.1 °C.

For GCTTGGGGAAACCCAAAC (.(((((....))))).), the folding enthalpy in series [1] was -14.5 kcal/mol. Further, the Tm in series [2] was 39.3 °C.

Regarding GCTTGTGAAAACAAGC ((((((....)))))), the folding enthalpy in series [1] is -34.3 kcal/mol. Besides, the Tm in series [2] stood at 63.5 °C.

In the case of GCTTGTGGAAACACAAGC (((((((....))))))), the folding enthalpy in series [1] was -39.9 kcal/mol. In addition, the Tm in series [2] was determined as 63.9 °C.

In the case of GCTTGTGGAAACGTAAGC ((((..(....)..)))), in series [1], the folding enthalpy is -17.7 kcal/mol. Further, in series [2], the Tm is 36.6 °C.
